From the EternaBench riboswitch data

Test system: MS2 coat protein
Assay: apparent Kd, MS2 coat protein; higher = weaker binding; RNA-MaP array
Summary of the method: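 RNA designs were transcribed from sequenced DNA templates on an Illumina sequencing chip and then incubated at room temperature with fluorescently labeled MS2 coat protein at 1.5 nM to 3 μM, with or without input ligand, in Tris-HCl pH 7.5 buffer containing KCl, MgCl2, BSA, DTT, tRNA and Tween20. Incubation lasted 0.8–1.5 h at the lowest protein concentrations and 10–20 min at the highest. Apparent Kd is the median of binding-curve fits made for each cluster. Designs measured on fewer than 10 clusters were excluded.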

[1] = designed as: ON switch for flavin mononucleotide, no ligand
[2] = ligand present: flavin mononucleotide, designed as: ON switch for flavin mononucleotide
[3] = designed as: OFF switch for theophylline, no ligand
[4] = ligand present: theophylline, designed as: OFF switch for theophylline
[5] = designed as: OFF switch for flavin mononucleotide, no ligand
[6] = ligand present: flavin mononucleotide, designed as: OFF switch for flavin mononucleotide

Row | Sequence | apparent Kd [5] | apparent Kd [6] | other results
1 | CCGCCACGUCAAGGAUAUGCACGGGAGCCCGUAGCAGAAGGUGAGGCGAACGCCAUCCCACAUGAGGAUCACCCAUGUACGGGC | – | – | apparent Kd [1]: 786 nM; apparent Kd [2]: 202 nM
2 | CCUAUUCCUACGGAUACCAGACGAUCCGUGGCGUGUGUGAACAUGAGGAUCACCCAUGUAGUCCCUUGGCAGCCGAUGCGGGUAA | – | – | apparent Kd [3]: 34.3 nM; apparent Kd [4]: 132 nM
3 | CCUCAAAUGACAUGAGGAUCACCCAUGUAGCGCACAACCGCUAGAAGGACGACAAAGUCUUAUGCGUAGGAUAUAGCGAGCGCG | – | – | apparent Kd [1]: 132 nM; apparent Kd [2]: 133 nM
4 | CCUGAACGGGACAUGAGGAUCACCCAUGUAUGAGACUCAAAGAAGGAUAUCUUACAUACAGUUCGAGAGAAGGUCUAGCAAACG | 86.5 nM | 54.9 nM | –
5 | CCUUAAGCAUAAGGAUAUAAGUUUUGACUAAGUUUAGAAGGUAUGCUUGCAAGAUCCGGCAAUAACAUGAGGAUCACCCAUGUG | 27.6 nM | 21.3 nM | –
6 | CCUUAGAUACAUGAGGAUCACCCAUGUCACCAGCAACCUGACGAGGAUAUAUAGGCCAAAUAACUAUAGAAGGCGUUGACCCAA | – | – | apparent Kd [1]: 20.5 nM; apparent Kd [2]: 12.4 nM
7 | CGCAAUUCCUGAGGAUAUUGGCAGCGACAUGAGGAUCACCCAUGUGACCAUUUGGUGUUUUGUGUCAAGAAGGCAGCCCAUGAG | 44.9 nM | 33.8 nM | –
8 | CGCACACAGCAACCAAAAUAAACAUGAGGAUCACCCAUGUCACAGGAUAUGGCGAACCCAGGCGACCAGAAGGGUGUAAACACA | – | – | apparent Kd [1]: 26.6 nM; apparent Kd [2]: 18.6 nM
9 | CGGUUACUAGGAUAUACAUGAGGAUCACCCAUGUGACCUCCCGUCACGCGUGUACUGGGUAGAAGGAGUCAGGU | 24.8 nM | 34.8 nM | –
10 | CGUCAGUAAGGAUAUACCCGCACUUAACACGAGCGUCGUCGGUAGAAGGUACAUGAGGAUCACCCAUGUAGAAA | 7.84 nM | 8.95 nM | –
11 | CGUCUAGUUGAGAAGGAUUCGGCGUCGGUCAUGUUAAUCUGGAAACAUGAGGAUCACCCAUGUCAAUAGGAUAUCAGGGCACUA | 11.2 nM | 12.8 nM | –
12 | CGUGAAUACGAAGGAUAUGAAACAUGAGGAUCACCCAUGUAAGGUUUAAGCGACGGCUUGACAGGUCAGAAGGUCGUCCGCAUG | – | – | apparent Kd [1]: 42.2 nM; apparent Kd [2]: 27.8 nM
13 | CUACUCAUAGGAUAUGAAGCCCGAGACAUGAGGAUCACCCAUGUAUGAUCUACUGUGCGCUCAGAAGGAUGCAGUA | 23.9 nM | 13.4 nM | –
14 | CUAGAAGACACGGAGGAUAUGUUGUGUAUUACAUGAGGAUCACCCAUGUUCGGAAGUACCGAUUGACAGAAGGCCGUGCAAUCGCU | – | – | apparent Kd [1]: 6.66 nM; apparent Kd [2]: 5.73 nM
15 | CUCGAGUCAGGAUAUAUUAACAGAACUUCCUAAAUGGACGAAUAGAAGGGACAUGAGGAUCACCCAUGUUUGGC | 11.8 nM | 11 nM | –
16 | CUGACGUCAGGAUAUGCUAAUAAACAACAUAAAAGACAAGUGCAGAAGGGACAUGAGGAUCACCCAUGUGAAAA | 14.6 nM | 15.3 nM | –
17 | CUGAGGUUAGGAUAUCUUCUGUUAUCUUCACGAUGAUAAACAGAGAAGGAACAUGAGGAUCACCCAUGUGGUCU | 135 nM | 99.8 nM | –
18 | CUGCCACAGAUAGAUACCAGAGGCGUGCAAGCUACAGCUCACAUGAGGAUCACCCAUGUUCUCCCUUGGCAGCUACGGUGUAAGG | – | – | apparent Kd [3]: 16.6 nM; apparent Kd [4]: 17.4 nM
19 | CUGGUUGUCAAAGGAUAUAAACGAUCACAUGAGGAUCACCCAUGUCUCCCUAUGUUAAUAAGCGCUUAGAAGGUUGAGCCAGCC | 31.3 nM | 34.4 nM | –
20 | CUUUACUGAGGAUAUACGCAGAUCUAGAUAUCGUAAUACGAACAUGAGGAUCACCCAUGUAGAAGGCAGGCCGA | 12.4 nM | 24.1 nM | –
21 | GAACAGCGGCAGAAGGACUCGCGAUUGUGUACGAACAUGAGGAUCACCCAUGUGUGAGUAUUCCAGUAGGAUAUGCGUUCUAUA | 17.2 nM | 12.1 nM | –
22 | GAACGUAGAGGAUAUACGACAAUGCACUGAUCGACGAGUACACAUGAGGAUCACCCAUGUAGAAGGCUAGGAAU | 7.28 nM | 6.45 nM | –
23 | GAAUACGUCAUGAUGAACAUGAGGAUCACCCAUGUAGUGCCUUAGGAUAUGCUACGAUUACUGCCGCAGAAGGAAGUGCAAGAA | – | – | apparent Kd [1]: 44.1 nM; apparent Kd [2]: 28.4 nM
24 | GAGAGGAGGGAGAAGGAGAUAGUCUUCGGCAAUCUAGGAUAUCCACGUAGGGAAUCUCACAUGAGGAUCACCCAUGUUCAGCCG | 34.8 nM | 31.7 nM | –
25 | GAGCUCCACAAGAAGGGCCGUUGCCCAUGGAAGGACGGCACAUGAGGAUCACCCAUGUUGGCAGGGCAGGAUAUUGCAUUUAUU | 26 nM | 82.8 nM | –
26 | GAGUGGUAAGGAUAUAAUACGAAUACGGUGAAACCCGGCGUUUAGAAGGUACAUGAGGAUCACCCAUGUGAUUA | 13.2 nM | 13.8 nM | –
27 | GAUAGUCCCAAGGAUAUGUGGGUUUUAUCUUCUACAGAAGGUGGGACAUGAGGAUCACCCAUGUUGCGGCGAGG | 26.8 nM | 261 nM | –

Row | Sequence | apparent Kd [5] | apparent Kd [6] | other results
28 | GAUAUGGUGGCUCAGGAUAUGCAAGGCUUAACAUGAGGAUCACCCAUGUUAUUUAAUGUGCAAGCGCAGAAGGGAGCUUGGCAAAA | – | – | apparent Kd [1]: 9.39 nM; apparent Kd [2]: 5.53 nM
29 | GAUCAACAUGAGGAUCACCCAUGUUAGGAUAUCACACCGGAAAGUGAAAUGCUUUUCUUGAGAAGGAACAAGGC | 7.91 nM | 7.28 nM | –
30 | GAUGACUUAGGAUAUCAAAUUCUCGACAUGAGGAUCACCCAUGUGUAUCCGCCAGGUUAGUGAGAAGGAAGUUGGA | 91.3 nM | 77.8 nM | –
31 | GAUUGACAUGAGGAUCACCCAUGUAGCGUAUGGUGACUUCUGAAGGAUAUUAAUGCAGUGGCGGUUAAGAAGGUCAGCUAAUCG | 45.7 nM | 35 nM | –
32 | GAUUGAGUUCUAGGAUAUCCAGAGCGGCGUGGGACAUGAGGAUCACCCAUGUGCUCUAUGAUCAUGGAGAAGGAGAACCCCGUU | 37.3 nM | 46 nM | –
33 | GCAAAGUGAUCGGCCGCCACUGCAAUGCUUAAUGGAGGUCCACAUGAGGAUCACCCAUGUCUUCCCAGGACCGGGAUCUCGAGUU | – | – | apparent Kd (designed as: ON switch for tryptophan, no ligand): 60.7 nM; apparent Kd (ligand present: tryptophan, designed as: ON switch for tryptophan): 66.9 nM
34 | GCACGGAAAGGAUAUACAUGAGGAUCACCCAUGUUUCUUCUCAGGGCAAUUACCACAUGUAGAAGGUUCUCCAG | 29.4 nM | 39.8 nM | –
35 | GCAGUCCUCCGAGGAUAUAUGACAAUUGACGUGAGAUGUUAGCACAUGAGGAUCACCCAUGUUUUAUAGAAGGCGGGAUAGGUU | – | – | apparent Kd [1]: 20.5 nM; apparent Kd [2]: 18.3 nM
36 | GGACAACAUGAGGAUCACCCAUGUGAGAAGUGCAAAGGAUAUCGCAGAAGUGAUAACGAACGAGAAGGUUGCCUCU | – | – | apparent Kd [1]: 23.6 nM; apparent Kd [2]: 10.1 nM
37 | GGACGUGGGCAGGAUAUGCGAAUUGAUUGAGCGGCAGAAGGGCCUACAUGAGGAUCACCCAUGUAGAUGCUUAC | 5.4 nM | 11.7 nM | –
38 | GGAUGCUCGACUCAGGAUAUACACACCGCAACAUGAGGAUCACCCAUGUAAUACGAACAAUGCACGUAGAAGGGAGGUUAACUCGA | – | – | apparent Kd [1]: 46.4 nM; apparent Kd [2]: 19.1 nM
39 | GGAUUAAGCUAGAAGGUACGAUCACCGUGAUGGUAAGGAUAUAGAACGAUGCCGAUUCCAACAUGAGGAUCACCCAUGUUCCUA | – | – | apparent Kd [1]: 447 nM; apparent Kd [2]: 260 nM
40 | GGCGCGGCAGGAUAUGGAUGACGUGACAUGAGGAUCACCCAUGUGCUUAGAUCAUUCGUACCAGAAGGGCCCGCAG | 4.29 nM | 4.3 nM | –
41 | GGGAAACUCUACACUCACAACACAUGAGGAUCACCCAUGUUAAGAAGGUUCAGAACGGGCAAUCGAAAGGAUAUUAGGAUGGCU | 10.7 nM | 10.2 nM | –
42 | GGGAGAGAGGUCAGGAUAUUGCGGCGAAAUGCAGUCAAGAAGGGACAUGAGGAUCACCCAUGUACAUCAAGAGC | 6.38 nM | 10.4 nM | –
43 | GGGCGACAUGAGGAUCACCCAUGUGUCGAUACCAGUAUGAAUUUCUACCCUUGGCAGCGACGACACGGUUAUUUGUGCACUUCGA | – | – | apparent Kd (designed as: ON switch for theophylline, no ligand): 81.8 nM; apparent Kd (ligand present: theophylline, designed as: ON switch for theophylline): 200 nM
44 | GGUACCGCGGUGAGGAUAUCCUGCGUUUGGCAGCUGGAGAAGGCACAUGAGGAUCACCCAUGUAAAGAGAAUGC | 10.5 nM | 16.2 nM | –
45 | GGUCCACAUGAGGAUCACCCAUGUAAGGAUAUCCUGUUUUCUGGUUUAGAGUCGCGAAGGAGAAGGUACAUUAA | 22.5 nM | 41.1 nM | –
46 | GGUCGUGAUAAGGAUAUUGGCUGUCGUGCAAUCCAAGAAGGUAUCACAUGAGGAUCACCCAUGUACGCGUGUUG | 44.1 nM | 85.6 nM | –
47 | GGUCUGCCAUUUCAGGAUAUGCUCAGUGCAACAUGAGGAUCACCCAUGUCAGGCUCGAACGACUCGCAGAAGGGAAGUCACGGAUG | – | – | apparent Kd [1]: 102 nM; apparent Kd [2]: 61.4 nM
48 | GGUGAAUUAGUGAGGAUAUGAUAGACAAACAAAAUACAGAAGGCACAUGAGGAUCACCCAUGUGACGGAGAGAA | 6.31 nM | 5.93 nM | –
49 | GGUGUUCCUCUAGGAUAUAGCGAUACAUGAGGAUCACCCAUGUUACUCCAGCGCGGCGGAUCGCUCUAGAAGGAGACAUAGCCA | 75.1 nM | 53.4 nM | –
50 | GGUUGACCUGAGGAACAUGAGGAUCACCCAUGUGUUAGCGGAAAGGAUAUUCGAUUGCACGUUAAGAAGAAGGUUCCAACGUUA | – | – | apparent Kd [1]: 14.4 nM; apparent Kd [2]: 15.8 nM
51 | GGUUGAUGGUCGGCCGCCACUGUUGGUGCCAUGAGUUAAGUAUAGCACAUGAGGAUCACCCAUGUCAGGACCGGGACUCUACCCG | – | – | apparent Kd (designed as: OFF switch for tryptophan, no ligand): 14.6 nM; apparent Kd (ligand present: tryptophan, designed as: OFF switch for tryptophan): 18.1 nM
52 | GUAAAACGGAAGAAGGCGCGGAGUACAGGGUAAAAUCAGGUCACAUGAGGAUCACCCAUGUGGAGCGAGGAUAUUCAUAAGGUA | 24.7 nM | 63.2 nM | –
53 | GUACGGUUCCAAGGAUAUGAUAGGUGACAUGAGGAUCACCCAUGUGCCGGUGGUGGGAGCGAGGAUCAGAAGGUGGCCAGCGGU | – | – | apparent Kd [1]: 60 nM; apparent Kd [2]: 45.4 nM
54 | GUAUGUGGUGAGGAUAUCCACCCGCGGGUAUAUGGAGAAGGCACUACAUGAGGAUCACCCAUGUUAACUUGCCA | 10.1 nM | 31.8 nM | –
